Read-outs that look alike come from different tables or passages of the source.
Tests used:
[1] = format: in vivo, human; details: for CL/F / AUC / AUC(0-inf) / Cmax / concentration at 14 day / Tmax / Vd/F / half-life: geometric mean (SD); for AUC / AUC(0-inf) / Cmax / concentration at 14 day / Tmax / Vd/F / half-life: human, plasma, oral; for AUC: AUC0–τ; for AUC(0-inf): AUC0–∞; for concentration at 14 day: Cmin; for Vd/F: Vz/F; for time to steady-state conditions: predose samples
Procedure, shortened: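 Plasma sampled on Days 1 and 14 predose and 0.5–24 h postdose, plus predose on Days 3, 5, 7, 10, 13, 16. Blood kept on ice, spun 2,000g 15 min at 5°C within 45 min, and plasma stored at –70°C. Extraction was by protein precipitation with internal standard. Parameters came from noncompartmental analysis. ANOVA on ln-transformed Cmax, Cmin and AUC0–τ gave geometric mean ratios with 90% CIs versus matched controls.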

Safety and tolerability = format: in vivo, human; details: for tolerability: 150 mg once daily for 14 days, regardless of HI
Procedure, shortened: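 Adverse events were monitored continuously and graded with the Division of AIDS toxicity scale. Hematology, clinical chemistry, urinalysis and 12-lead ECG were done at screening, baseline (Day –1), Day 14 and Day 28, with hematology and chemistry also at Day 7. Physical exams ran through follow-up (Day 28, or Day 35 for hepatic impairment). Data were summarised descriptively without formal statistical testing.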

CCR2 = CCR2 (Homo sapiens, UniProt P41597); assay: CCR2 antagonist activity: plasma CCR2 ligand; format: in vivo; details: across all groups, P < 0.05
Procedure, shortened: (§1)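 Adults with mild or moderate hepatic impairment and matched controls with normal hepatic function were given an oral 150 mg tablet of the test compound over 14 days. Plasma was sampled on Day 1 (predose), Day 7 and Day 14. CCL2, CCL3 and CCL4 were measured by Luminex multiplex and CCL5 by ELISA. Medians, IQR and change from baseline were reported, with Wilcoxon tests.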

CCR5 = CCR5 (Homo sapiens, UniProt P51681); assay: CCR5 antagonist activity: plasma CCR5 ligand; format: in vivo; details: for CCL4 median fold-change: P < 0.05
Procedure, shortened: as §1

[2] = system: I-FABP, flagellin, LBP, sCD14; format: in vivo, human; details: within each group
Procedure, shortened: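 Participants with mild or moderate hepatic impairment and matched normal-function controls received a single-tablet 150 mg oral test compound, dosed over 14 days. I-FABP, flagellin, LBP and sCD14 were quantified by ELISA, following kit instructions, in plasma from Day 1 (predose), Day 7 and Day 14. Results were summarised by day as medians, IQR and change from baseline, using Wilcoxon tests.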

[3] = cited from earlier work
[4] = cited from earlier work; remark: listed apart in the source
CYP3A4 = details: cited from earlier work
CYP2C8 = details: cited from earlier work
P-glycoprotein = details: cited from earlier work
[5] = cited from earlier work; remark: listed apart in the source
[6] = Day 14, mild hepatic impairment
[7] = Day 14, moderate hepatic impairment
[8] = 150 mg, Day 14, 150 mg once daily, matched controls (mild)
[9] = 150 mg, Day 14, 150 mg once daily, matched controls (moderate)
[10] = 150 mg, Day 14, 150 mg once daily, mild hepatic impairment
[11] = 150 mg, Day 14, 150 mg once daily, moderate hepatic impairment
[12] = matched controls (mild) (N = 7)
[13] = matched controls (moderate) (N = 8)
[14] = mild hepatic impairment (N = 8)
[15] = moderate hepatic impairment (N = 8)

Chain of CCR5 (P51681 whole entry): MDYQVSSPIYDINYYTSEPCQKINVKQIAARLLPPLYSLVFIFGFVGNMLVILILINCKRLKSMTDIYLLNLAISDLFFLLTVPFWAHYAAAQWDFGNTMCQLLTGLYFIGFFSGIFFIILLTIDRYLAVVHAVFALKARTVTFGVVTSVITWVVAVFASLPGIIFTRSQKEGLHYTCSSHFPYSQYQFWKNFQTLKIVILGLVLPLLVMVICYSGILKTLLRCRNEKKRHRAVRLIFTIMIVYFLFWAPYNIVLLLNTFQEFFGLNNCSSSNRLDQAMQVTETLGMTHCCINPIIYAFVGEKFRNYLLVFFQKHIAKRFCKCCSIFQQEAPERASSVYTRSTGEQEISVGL
Chain of CCR2 (P41597 whole entry): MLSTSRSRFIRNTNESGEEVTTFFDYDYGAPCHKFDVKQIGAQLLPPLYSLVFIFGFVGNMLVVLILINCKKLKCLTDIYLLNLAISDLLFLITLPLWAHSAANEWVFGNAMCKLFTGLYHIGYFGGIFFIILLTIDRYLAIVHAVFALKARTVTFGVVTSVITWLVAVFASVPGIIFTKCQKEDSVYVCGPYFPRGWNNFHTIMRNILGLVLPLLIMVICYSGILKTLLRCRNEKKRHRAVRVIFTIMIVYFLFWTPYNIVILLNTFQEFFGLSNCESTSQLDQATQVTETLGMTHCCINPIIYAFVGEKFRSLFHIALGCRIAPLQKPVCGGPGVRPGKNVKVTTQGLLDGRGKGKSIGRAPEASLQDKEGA

## CCCCOCCOc1ccc(-c2ccc3c(c2)/C=C(/C(=O)Nc2ccc([S@@+]([O-])Cc4cncn4CCC)cc2)CCCN3CC(C)C)cc1 [cenicriviroc]
[1]; Day 1, 150 mg, matched controls (mild)
  CL/F: 22.1 L/h
[1]; Day 1, 150 mg, matched controls (moderate)
  CL/F: 31.7 L/h
[1]; Day 1, 150 mg, mild hepatic impairment
  CL/F: 27.1 L/h
[1]; Day 1, 150 mg, moderate hepatic impairment
  CL/F: 25.8 L/h
[1]; Day 14, 150 mg once daily, matched controls (mild)
  CL/F: 14.4 (1.5) L/h
[1]; Day 14, 150 mg once daily, matched controls (moderate)
  CL/F: 25.3 (2.0) L/h
[1]; Day 14, 150 mg once daily, mild hepatic impairment
  CL/F: 23.2 (1.9) L/h
[1]; Day 14, 150 mg once daily, moderate hepatic impairment
  CL/F: 16.3 (1.3) L/h
[1]; [6]
  AUC0–τ lower than matched controls: 38%
  Cmax lower than matched controls: 40%
  Cmin lower than matched controls: ~27%
[1]; [7]
  AUC0–τ higher than matched controls: 55%
  Cmax higher than matched controls: 29%
  Cmin higher than matched controls: ~97%
[1]; [8]
  AUC: 10400 ng·h/mL
  AUC(0-inf): 18900 ng·h/mL
  Cmax: 759 ng/mL
  concentration at 14 day: 248 ng/mL
  Tmax: 5.66 h
  Vd/F: 455 L
[1]; [9]
  AUC: 5940 ng·h/mL
  AUC(0-inf): 11000 ng·h/mL
  Cmax: 469 ng/mL
  concentration at 14 day: 140 ng/mL
  Tmax: 4.49 h
  Vd/F: 816 L
[1]; [10]
  AUC: 6470 ng·h/mL
  AUC(0-inf): 14600 ng·h/mL
  Cmax: 452 ng/mL
  concentration at 14 day: 180 ng/mL
  Tmax: 5.34 h
  Vd/F: 995 L
[1]; [11]
  AUC: 9180 ng·h/mL
  AUC(0-inf): 26100 ng·h/mL
  Cmax: 607 ng/mL
  concentration at 14 day: 275 ng/mL
  Tmax: 4.83 h
  Vd/F: 886 L
[1]; 150 mg, Day 1, 150 mg, matched controls (mild)
  Vd/F: 262 L
[1]; 150 mg, Day 1, 150 mg, matched controls (moderate)
  Vd/F: 370 L
[1]; 150 mg, Day 1, 150 mg, mild hepatic impairment
  Vd/F: 329 L
[1]; 150 mg, Day 1, 150 mg, moderate hepatic impairment
  Vd/F: 386 L
[1]; 150 mg, t1/2, Day 1, 150 mg, moderate hepatic impairment
  half-life: 624 min
[1]; 150 mg, t1/2, Day 14, 150 mg once daily, matched controls (mild)
  half-life: 1320 min
[1]; 150 mg, t1/2, Day 14, 150 mg once daily, matched controls (moderate)
  half-life: 1340 min
[1]; 150 mg, t1/2, Day 14, 150 mg once daily, mild hepatic impairment
  half-life: 1780 min
[1]; 150 mg, t1/2, Day 14, 150 mg once daily, moderate hepatic impairment
  half-life: 2260 min
[1]; matched controls
  time to steady-state conditions: 7 to 10 days
[1]; participants with mild or moderate HI
  time to steady-state conditions: 10 to 13 days
Safety and tolerability
  tolerability: generally well tolerated
Safety and tolerability; listed as Cenicriviroc
  tolerability: well tolerated
Safety and tolerability; Day 7, one matched control (moderate), resolved upon continued dosing
  AST (treatment-emergent Grade 1 elevation): 1.3 x ULN
Safety and tolerability; Day 28, another participant with moderate HI, screening 5.9 x ULN
  AST: 10.2 x ULN
Safety and tolerability; [12]
  Participants with any treatment-related AEs: 3 (42.9) N (%)
  Treatment-related AE: Dry mouth: 2 (28.6) N (%)
  Treatment-related AE: Epigastric discomfort: 0 (0) N (%)
  Treatment-related AE: Flatulence: 0 (0) N (%)
  Treatment-related AE: Headache: 1 (14.3) N (%)
  Treatment-related AEs Grade 1: 3 (42.9) N (%)
  Treatment-related AEs Grade 2: 0 (0) N (%)
  Treatment-related AEs Grade 3: 0 (0) N (%)
  Treatment-related AEs Grade 4: 0 (0) N (%)
Safety and tolerability; [13]
  Participants with any treatment-related AEs: 4 (50.0) N (%)
  Treatment-related AE: Dry mouth: 0 (0) N (%)
  Treatment-related AE: Epigastric discomfort: 0 (0) N (%)
  Treatment-related AE: Flatulence: 1 (12.5) N (%)
  Treatment-related AE: Headache: 1 (12.5) N (%)
  Treatment-related AEs Grade 1: 4 (50.0) N (%)
  Treatment-related AEs Grade 2: 0 (0) N (%)
  Treatment-related AEs Grade 3: 0 (0) N (%)
  Treatment-related AEs Grade 4: 0 (0) N (%)
Safety and tolerability; [14]
  Participants with any treatment-related AEs: 6 (75.0) N (%)
  Treatment-related AE: Dry mouth: 0 (0) N (%)
  Treatment-related AE: Epigastric discomfort: 1 (12.5) N (%)
  Treatment-related AE: Flatulence: 1 (12.5) N (%)
  Treatment-related AEs Grade 1: 6 (75.0) N (%)
  Treatment-related AEs Grade 2: 0 (0) N (%)
  Treatment-related AEs Grade 3: 0 (0) N (%)
  Treatment-related AEs Grade 4: 0 (0) N (%)
Safety and tolerability; [15]
  Participants with any treatment-related AEs: 4 (50.0) N (%)
  Treatment-related AE: Dry mouth: 0 (0) N (%)
  Treatment-related AE: Epigastric discomfort: 1 (12.5) N (%)
  Treatment-related AE: Flatulence: 0 (0) N (%)
  Treatment-related AE: Headache: 1 (12.5) N (%)
  Treatment-related AEs Grade 1: 4 (50.0) N (%)
  Treatment-related AEs Grade 2: 0 (0) N (%)
  Treatment-related AEs Grade 3: 1 (12.5) N (%)
  Treatment-related AEs Grade 4: 0 (0) N (%)
CCR2; Day 7 vs Day 1 (predose)
  CCL2 median fold-change: 4.4–5.5
CCR2; Day 14 vs Day 1 (predose)
  CCL2 median fold-change: 4.8–6.0
CCR5; after 7 days of treatment vs Day 1 (predose)
  CCL4 median fold-change: 1.8–2.3
CCR5; after 14 days of treatment vs Day 1 (predose)
  CCL4 median fold-change: 1.6–2.5
CCR5; any group
  CCL3 levels change during treatment: did not change significantly
CCR5; matched controls (moderate) only, Day 14 vs Day 1, P = 0.008
  CCL5 change during treatment: increased significantly
[2]
  I-FABP change during treatment: None of these markers changed significantly
  LBP change during treatment: None of these markers changed significantly
  flagellin change during treatment: None of these markers changed significantly
  sCD14 change during treatment: None of these markers changed significantly
[3]; healthy participants
  time to reach steady-state plasma concentrations: 8 to 10 days
[3]; in humans
  plasma half-life: 30 to 40 h
[3]; in vivo
  effect of administration with food on bioavailability: increase
[4]
  bound to plasma proteins: > 98%
CYP3A4
  substrate of CYP3A4: substrate
CYP2C8
  substrate of CYP2C8: substrate
P-glycoprotein
  substrate of P-glycoprotein: substrate
[5]; HIV-infected participants
  APRI, FIB-4 and enhanced liver fibrosis score: decreases
[5]; HIV-positive participants (Study 202)
  sCD14 levels: decreased

— article PMC5351328 (Clinical and Translational Science, 2016)
